Experimental findings from ChEMBL document CHEMBL4014347, “Targeting Mycolic Acid Transport by Indole-2-carboxamides for the Treatment of Mycobacterium abscessus Infections” (J Med Chem, 2017) are described below.

In series [1] the test system is Vero. In words: Cytotoxicity against African green monkey Vero cells. Type of series: cell-based. The conditions noted are these: Chlorocebus sabaeus.
Series [2] in a line: Selectivity index, ratio of IC50 for African green monkey Vero cells to MIC for Mycobacterium abscessus CIP104536. Type of series: toxicity. The conditions noted are these: read-out: Selectivity Index.
The nature of series [3]: Selectivity index, ratio of IC50 for African green monkey Vero cells to MIC=<90 for Mycobacterium tuberculosis. Type of series: toxicity. Conditions: read-out: Selectivity Index.
For series [4], the system named is Mycobacteroides abscessus. Description: Antibacterial activity against Mycobacterium abscessus CIP104536 after 3 to 5 days by two fold serial dilution method. Type of series: functional. Put shortly:
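Broth microdilution per CLSI in cation-adjusted Mueller–Hinton broth; exponential-phase inoculum 5 × 10^6 CFU/mL; two-fold serial dilutions from highest concentration, solvent wells as control; 30 °C for 3−5 days; MIC read visually and confirmed by absorbance at 560 nm; triplicate on three independent occasions.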

Series [5] deals with Mycobacterium tuberculosis. In words: Antibacterial activity against Mycobacterium tuberculosis by AlamarBlue assay. Type of series: functional.

In brackets after ≈: the same amount, converted by molar mass.

Usually IC50 stands for the concentration that gives 50% inhibition. As a reminder, the MIC is the lowest concentration that inhibits growth of the organism. With `O=C(NC1CCC2(CCCCC2)CC1)c1cc2c(Cl)cc(Cl)cc2[nH]1`, in series [1], the IC50 is not below 64 µg/mL. In addition, the selectivity ratio in series [2] is not below 2; in series [3], not below 32800. In addition, in series [4], the MIC was more than 32 µg/mL. The “MIC=<90” value in series [5] was determined as 0.001953 µg/mL (≈ 0.00515 µM).

With `Cc1cc(C)c2cc(C(=O)NC3CCCCCC3)[nH]c2c1`, in series [1], the half-maximal inhibitory concentration (IC50) is 16 µg/mL (≈ 56.3 µM). The results for the selectivity ratio in series [2] and in series [3] were 128 and 4100, respectively. This molecule returned an MIC in series [4] of 0.125 µg/mL (≈ 0.44 µM). Moreover, the “MIC=<90” value in series [5] worked out at 0.0039 µg/mL (≈ 0.0137 µM).

On to `CO[C@H]1/C=C/O[C@@]2(C)Oc3c(C)c(O)c4c(O)c(c(/C=N/N5CCN(C)CC5)c(O)c4c3C2=O)NC(=O)/C(C)=C\C=C\[C@H](C)[C@H](O)[C@@H](C)[C@@H](O)[C@@H](C)[C@H](OC(C)=O)[C@@H]1C` [RIFAMPIN], for which, in series [1], the IC50 was more than 256 µg/mL.

Take `O=C(NC12CC3CC(CC(C3)C1)C2)c1cc2c(Cl)cc(Cl)cc2[nH]1`: the IC50 in series [1] was not below 32 µg/mL. In addition, the selectivity ratio in series [2] was not below 1; in series [3], not below 8210. In series [4], this molecule came in with an MIC of more than 32 µg/mL. Moreover, in series [5], the “MIC=<90” value amounted to 0.0039 µg/mL (≈ 0.0107 µM).

For `Cc1cc(C)c2cc(CNC(=O)C3CCCCCC3)[nH]c2c1`, the MIC in series [4] is more than 32 µg/mL. Further, the “MIC=<90” value in series [5] was 16 µg/mL (≈ 53.6 µM).

`CC1(C)C2CC[C@@]1(C)C(NC(=O)c1cc3c(Cl)cc(Cl)cc3[nH]1)C2` (some centres undefined) displayed an IC50 in series [1] of 8 µg/mL (≈ 21.9 µM). Moreover, the results for the selectivity ratio in series [2] and in series [3] were 0.25 and 513, respectively. The MIC in series [4] is more than 32 µg/mL. For the same molecule, in series [5], the “MIC=<90” value amounted to 0.0156 µg/mL (≈ 0.0427 µM).

For the molecule `Cc1cc(C)c2[nH]c(C(=O)NC3CCCCCC3)cc2c1`, inhibition of growth in series [4] (MIC) required 0.25 µg/mL (≈ 0.879 µM). Also, in series [5], the “MIC=<90” value came out at 0.0625 µg/mL (≈ 0.22 µM).

In series [4], `Cc1cc(C)c2cc(C(=O)NC3CCCCCCC3)oc2c1` yielded an MIC of 0.5 µg/mL (≈ 1.67 µM). Also, in series [5], the “MIC=<90” value is 8 µg/mL (≈ 26.7 µM).

Regarding `Cc1cccc2cc(C(=O)NC3CCCCCC3)[nH]c12`, inhibition of growth in series [4] (MIC) required 16 µg/mL (≈ 59.2 µM). The “MIC=<90” value in series [5] came to 1 µg/mL (≈ 3.7 µM).

In turn, `CC(C)=CCC/C(C)=C/CNC(=O)c1cc2c(Cl)cc(Cl)cc2[nH]1` registered an MIC in series [4] of more than 32 µg/mL. Further, the “MIC=<90” value in series [5] was found to be 4 µg/mL (≈ 10.9 µM).

`O=C(NC1Cc2ccccc2C1)c1cc2c(Cl)cc(Cl)cc2[nH]1` showed an MIC in series [4] of more than 32 µg/mL. For the same molecule, in series [5], the “MIC=<90” value amounted to 0.25 µg/mL (≈ 0.724 µM).

In the case of `O=C(NC1CCCCCCC1)c1cc2cc(Cl)ccc2o1`, the MIC in series [4] amounted to 0.5 µg/mL (≈ 1.64 µM). The “MIC=<90” value in series [5] was determined as 8 µg/mL (≈ 26.2 µM).

Take `Cc1ccc2cc(C(=O)NC3CCCCCC3)[nH]c2c1`: 0.25 µg/mL (≈ 0.925 µM) was the least that counted as inhibitory in series [4] (MIC). The “MIC=<90” value in series [5] is 0.0313 µg/mL (≈ 0.116 µM).

`COc1cc(OC)c2cc(C(=O)NC3CCCCCC3)[nH]c2c1` had an MIC in series [4] of 1 µg/mL (≈ 3.16 µM). In addition, in series [5], the “MIC=<90” value was determined as 0.0625 µg/mL (≈ 0.198 µM).

In series [1], `O=C(NC12CC3CC(CC(C3)C1)C2)c1cc2ccc(Br)cc2[nH]1` came in with an IC50 not below 64 µg/mL. Further, the selectivity ratio in series [2] is not below 4; in series [3] it was not below 4100. This molecule also gave an MIC in series [4] of 16 µg/mL (≈ 42.9 µM). Further, in series [5], the “MIC=<90” value came to 0.0156 µg/mL (≈ 0.0418 µM).
